Source: ChEMBL document CHEMBL5154854, “Identification of a Vitamin-D Receptor Antagonist, MeTC7, which Inhibits the Growth of Xenograft and Transgenic Tumors In Vivo” (J Med Chem, 2022)

Molecular target: T1, Vitamin D3 receptor (Homo sapiens) (UniProt P11473)
T1 sequence (whole entry): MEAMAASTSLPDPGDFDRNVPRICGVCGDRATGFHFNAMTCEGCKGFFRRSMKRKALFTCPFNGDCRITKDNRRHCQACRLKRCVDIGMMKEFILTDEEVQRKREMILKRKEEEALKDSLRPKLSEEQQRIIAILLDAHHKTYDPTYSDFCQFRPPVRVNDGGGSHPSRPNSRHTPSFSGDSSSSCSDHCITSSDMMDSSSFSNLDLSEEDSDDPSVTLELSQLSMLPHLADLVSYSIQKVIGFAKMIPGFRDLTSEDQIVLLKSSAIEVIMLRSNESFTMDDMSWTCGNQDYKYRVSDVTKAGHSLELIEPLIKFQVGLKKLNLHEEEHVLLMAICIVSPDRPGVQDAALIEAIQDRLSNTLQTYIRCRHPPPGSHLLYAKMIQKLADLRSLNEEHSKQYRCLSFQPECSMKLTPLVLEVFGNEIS
Test: Antagonist activity at VDR LBD (unknown origin) using Alexa Fluor 647-labeled SRC2-3 as substrate incubated for 2 hrs in presence of calcitriol by fluorescence polarization assay
Method in brief: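 VDR-LBD (0.1 μM) with Alexa Fluor 647-labelled SRC2-3 (17.5 nM) and 10 nM 1,25(OH)2D3 in 25 mM PIPES, 50 mM NaCl, 0.01% NP-40, pH 6.75. Compounds were serially diluted 1:2 from 10 mM DMSO stocks and incubated 2 h. Polarization was read at 635/685 nm. Three independent experiments in quadruplicate; IC50 by variable-slope nonlinear regression.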

Activity: > 100 µM
Structure (SMILES): CC(C)CCC[C@@H](C)[C@H]1CC[C@H]2C3=CC=C4C[C@@H](O)CC[C@]4(C)[C@H]3CC[C@]12C
